# Data reported in article PMC3580179 (Biopharmaceutics & drug disposition, 2010).
# Several values for one entry are separate records, joined by “and”; a condition that tells them apart may be missing. Equal entries are not always repeated. Where two headings read alike, the source gives them in different places. Marks after values point to notes of the source that are not given here.
# Key:
# [1] = Pharmacokinetics after intravenous administration to rats; format: in vivo, male Sprague-Dawley rats; details: rat; for MRT / Vd / clearance / half-life / AUC(0-inf): male, Sprague-Dawley; for AUC(0-inf): AUC0-∞
# Outline: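 Male Sprague-Dawley rats (250–300 g) with jugular vein cannulae, fed antioxidant-free AIN-76A diet and acclimatized 3 days. Single i.v. dose of 10 or 20 mg/kg via cannula in Cremophor EL/tween-80/ethanol/water (2:1:1:6). Blood (200 μL) sampled from 2 min to 36 h; plasma stored at −80°C and assayed by HPLC-UV. Non-compartmental analysis: log-linear trapezoidal AUC, CL = Dose/AUC0-∞, MRT = AUMC0-∞/AUC0-∞.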
# Blood cell partitioning = format: in vitro ADME; details: rat, fresh pooled rat blood
# Outline: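 Fresh pooled rat blood spiked 1:100 with test compound in methanol (final 10 μg/mL). Incubated 2 h at 37°C in a shaking water bath. Plasma separated at once by centrifugation and assayed by HPLC-UV to give the blood-to-plasma concentration ratio (CB/CP). Run in triplicate.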
# [2] = format: in vivo, Nrf2 knockout C57BL/6J (−/−) mice; details: for AUC0-∞ /Dose: Nrf2(−/−) mice; for AUC, folds increase: Nrf2(−/−) vs Nrf2(+/+) mice; for AUC / Cmax / MRT / Tmax / half-life: male, C57BL/6J, mouse, plasma
# Outline: (§1)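 Age-matched male C57BL/6J mice, Nrf2 (+/+) or (−/−), 10–15 weeks old, on AIN-76A diet from 3 days before dosing. Dosed 500 mg/kg by oral gavage after an overnight fast, or 100 mg/kg i.p.; vehicle Cremophor EL/tween-80/ethanol/water (2:1:1:6). Composite sampling by heart puncture from 2 min (i.p. only) or 7.5 min to 36 h, three mice per time point. Non-compartmental analysis; t1/2 = ln2/kel from terminal slope.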
# [3] = format: in vivo, Nrf2 wild type C57BL/6J (+/+) mice; details: for AUC / Cmax / MRT / Tmax: male, C57BL/6J, mouse, plasma
# Outline: as §1
# [4] = Pharmacokinetics after oral administration to rats; format: in vivo, male Sprague-Dawley rats; details: rat; for Cmax / AUC(0-inf) / MRT / half-life: male, Sprague-Dawley, po
# [5] = p.o. 250 mg/kg, regular emulsion
smiles,measurement,setting,value
"O=C(CC(=O)c1ccccc1)c1ccccc1 [DBM, 1,3-Diphenyl-1,3-propanedione]",MRT,"[1]; plasma, iv, 10 mg/kg",10.4 ± 3.33 h
same,Vd,"[1]; plasma, iv, 10 mg/kg",6.75 ± 1.85 L/kg
same,clearance,"[1]; plasma, iv, 10 mg/kg",11.8 mL/min/kg
same,half-life,"[1]; plasma, iv, 10 mg/kg",14.4 ± 5 h
same,AUC(0-inf),"[1]; plasma, iv, 10 mg/kg, i.v. 10 mg/kg",16500 ± 7850 ng·h/mL
same,MRT,"[1]; plasma, iv, 20 mg/kg",10.2 ± 6.1 h
same,Vd,"[1]; plasma, iv, 20 mg/kg",7.35 ± 4.26 L/kg
same,clearance,"[1]; plasma, iv, 20 mg/kg",12 mL/min/kg
same,half-life,"[1]; plasma, iv, 20 mg/kg",12 ± 5.34 h
same,AUC(0-inf),"[1]; plasma, iv, 20 mg/kg, i.v. 20 mg/kg",27900 ± 2400 ng·h/mL
same,clearance,"[1]; whole blood, intravenous, 10 mg/kg",~12.7 mL/min/kg
same,AUC0-∞ /Dose,"[1]; i.v. 10 mg/kg, 10 mg/kg",1.65 (μg·h/mL)/(mg/kg) and 1.65 ± 0.79 (μg·h/mL)/(mg/kg)
same,AUC0-∞,"[1]; i.v. 20 mg/kg, 20 mg/kg",28000 ± 2400 ng·h/mL
same,AUC0-∞ /Dose,"[1]; i.v. 20 mg/kg, 20 mg/kg",1.40 (μg·h/mL)/(mg/kg) and 1.40 ± 0.12 (μg·h/mL)/(mg/kg)
same,"blood plasma ratio at 2 h, 10 μg/mL",Blood cell partitioning,0.93 ± 0.19
same,AUC0-∞ /Dose,[2]; i.p. 100 mg/kg,0.221 (μg·h/mL)/(mg/kg)
same,AUC0-∞ /Dose,[2]; p.o. 500 mg/kg,0.171 (μg·h/mL)/(mg/kg)
same,"AUC, folds increase",[2]; i.p. 100 mg/kg,2.3 fold
same,"AUC, folds increase",[2]; p.o. 500 mg/kg,1.3 fold
same,"apparent terminal half-life, fold increase","[2]; Nrf2 knockout vs wild type mice, i.p. 100 mg/kg",2 fold
same,AUC,"[2]; ip, 100 mg/kg",22100 ng·h/mL
same,Cmax,"[2]; ip, 100 mg/kg",6860 ng/mL
same,MRT,"[2]; ip, 100 mg/kg",5.15 h
same,Tmax,"[2]; ip, 100 mg/kg",0.25 h
same,half-life,"[2]; ip, 100 mg/kg",5.04 h
same,AUC,"[2]; po, 500 mg/kg",85600 ng·h/mL
same,Cmax,"[2]; po, 500 mg/kg",17400 ng/mL
same,MRT,"[2]; po, 500 mg/kg",6.36 h
same,Tmax,"[2]; po, 500 mg/kg",0.25 h
same,half-life,"[2]; po, 500 mg/kg",8.52 h
same,AUC0-∞ /Dose,"[3]; Nrf2(+/+) mice, i.p. 100 mg/kg",0.096 (μg·h/mL)/(mg/kg)
same,AUC0-∞ /Dose,"[3]; Nrf2(+/+) mice, p.o. 500 mg/kg",0.129 (μg·h/mL)/(mg/kg)
same,Apparent terminal t1/2,"[3]; Nrf2(+/+) mice, p.o. 500 mg/kg, 500 mg/kg",6.09 h
same,AUC,"[3]; ip, 100 mg/kg",9620 ng·h/mL
same,Cmax,"[3]; ip, 100 mg/kg",4560 ng/mL
same,MRT,"[3]; ip, 100 mg/kg",2.76 h
same,Tmax,"[3]; ip, 100 mg/kg",0.25 h
same,AUC,"[3]; po, 500 mg/kg",64600 ng·h/mL
same,Cmax,"[3]; po, 500 mg/kg",23200 ng/mL
same,MRT,"[3]; po, 500 mg/kg",4.73 h
same,Tmax,"[3]; po, 500 mg/kg",0.25 h
same,peak plasma concentration,"[3]; mice, i.p. 100 mg/kg, genotype not given, context Nrf2(+/+)",20.4 µM
same,Cmax,"[4]; in vivo, 250 mg/kg",2880 ± 740 ng/mL
same,AUC(0-inf),"[4]; plasma, 10 mg/kg",2250 ± 330 ng·h/mL
same,Cmax,"[4]; plasma, 10 mg/kg",340 ± 40 ng/mL
same,MRT,"[4]; plasma, 10 mg/kg",7.6 ± 2.3 h
same,half-life,"[4]; plasma, 10 mg/kg",11 ± 3 h
same,AUC(0-inf),"[4]; plasma, 50 mg/kg",9460 ± 1620 ng·h/mL
same,Cmax,"[4]; plasma, 50 mg/kg",1500 ± 410 ng/mL
same,MRT,"[4]; plasma, 50 mg/kg",9.4 ± 2 h
same,half-life,"[4]; plasma, 50 mg/kg",9.3 ± 2 h
same,AUC(0-inf),"[4]; plasma, 250 mg/kg",30400 ± 6890 ng·h/mL
same,Cmax,"[4]; plasma, 250 mg/kg",3020 ± 660 ng/mL
same,MRT,"[4]; plasma, 250 mg/kg",12 ± 4.3 h
same,half-life,"[4]; plasma, 250 mg/kg",11 ± 8 h
same,AUC0-∞ /Dose,"[4]; p.o. 10 mg/kg, regular emulsion",0.225 ± 0.033 (μg·h/mL)/(mg/kg)
same,Ka (absorption rate constant),"[4]; p.o. 50 mg/kg, regular emulsion, Gastroplus three-compartment fitting",0.029 ± 0.046 h⁻¹
same,AUC0-∞ /Dose,[4]; [5],0.122 ± 0.027 ^a (μg·h/mL)/(mg/kg)
same,fraction absorbed in GIT (deconvolution analysis),[4]; [5],10.8%
same,Tmax,"[4]; p.o. 250 mg/kg, regular emulsion, 250 mg/kg",4.0 ± 2.0 h
